Laboratory results as given in ChEMBL document CHEMBL1132994, “Synthesis and anticonvulsant and neurotoxic properties of substituted N-phenyl derivatives of the phthalimide pharmacophore” (J Med Chem, 2000).
Active and inactive are the calls of the source. The calls are words filed in the database; no cut-off is given here.

Columns and labels:
[1] = test system: Mus musculus; experiment: Anticonvulsant activity in mice through seizures induced by maximal electroshock (MES) tests after ip administration at a concentration of 300 mg/kg after 4 hours; Inactive; format: functional, organism-based; parameters: dose 300 mg/kg
[2] = test system: Mus musculus; experiment: Neurotoxicity determined by rotarod test after intraperitoneal administration at a concentration of 300 mg/kg after 4 hours; Inactive; format: functional, organism-based; parameters: dose 300 mg/kg
[3] = test system: Mus musculus; experiment: Anticonvulsant activity in mice through seizures induced by sc pentylenetetrazole (intraperitoneal administration at a concentration of 300 mg/kg after 30 min; Inactive; format: functional, organism-based; parameters: dose 300 mg/kg
[4] = test system: Mus musculus; experiment: Anticonvulsant activity in mice through seizures induced by sc pentylenetetrazole (intraperitoneal administration at a concentration of 300 mg/kg after 4 hours; Inactive; format: functional, organism-based; parameters: dose 300 mg/kg
[5] = test system: Mus musculus; experiment: Anticonvulsant activity in mice through seizures induced by maximal electroshock (MES) tests after ip administration at a concentration of 100 mg/kg after 30 min; Inactive; format: functional, organism-based; parameters: dose 100 mg/kg
[6] = test system: Mus musculus; experiment: Neurotoxicity by rotarod test after intraperitoneal administration at a concentration of 300 mg/kg after 30 minutes; Inactive; format: functional, organism-based; parameters: dose 300 mg/kg
[7] = test system: Rattus norvegicus; experiment: Anticonvulsant activity was measured in rats through seizures induced by maximal electroshock (MES) tests by oral administration of drug after 2 hours.; format: functional
Method in brief: (§1)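 Rats given a single oral dose of 30 or 50 mg/kg, depending on compound; MES protection scored at 15, 30, 60, 120 and 240 min. Activity graded by fraction of animals protected (0-25%, 25-50%, 50-75%, 75-100%); neurotoxicity monitored at the same time points.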

[8] = test system: Mus musculus; experiment: Anticonvulsant activity in mice through seizures induced by subcutaneous pentylenetetrazole (scPTZ) tests after ip administration at a concentration of 300 mg/kg after 30 min; active; format: functional, organism-based; parameters: dose 300 mg/kg
[9] = test system: Rattus norvegicus; experiment: Anticonvulsant activity was measured in rats through seizures induced by maximal electroshock (MES) tests by oral administration of drug after 1 hour.; format: functional; method in brief: as §1
[10] = test system: Rattus norvegicus; experiment: Anticonvulsant activity was measured in rats through seizures induced by maximal electroshock (MES) tests by oral administration of drug after 15 minutes.; format: functional; method in brief: as §1
[11] = test system: Mus musculus; experiment: Anticonvulsant activity in mice through seizures induced by maximal electroshock (MES) tests after ip administration at a concentration of 100 mg/kg after 30 min; active; format: functional, organism-based; parameters: dose 100 mg/kg
[12] = test system: Rattus norvegicus; experiment: Toxicity screening in rats dosed orally with the compound; No toxicity; format: organism-based; conditions: in vivo, po
[13] = test system: Rattus norvegicus; experiment: Anticonvulsant activity was measured in rats through seizures induced by maximal electroshock (MES) tests by oral administration of drug after 30 minutes.; format: functional; method in brief: as §1
[14] = test system: Mus musculus; experiment: Neurotoxicity by rotarod test after intraperitoneal administration at a concentration of 300 mg/kg after 30 minutes; active; format: functional, organism-based; parameters: dose 300 mg/kg
[15] = test system: Mus musculus; experiment: Anticonvulsant activity in mice through seizures induced by scpentylenetetrazol (intraperitoneal administration at a concentration of 300 mg/kg after 4 hours; Inactive; format: functional, organism-based; parameters: dose 300 mg/kg
[16] = test system: Rattus norvegicus; experiment: Anticonvulsant activity was measured in rats through seizures induced by maximal electroshock (MES) tests by oral administration of drug after 4 hours.; format: functional; method in brief: as §1
[17] = test system: Mus musculus; experiment: Neurotoxicity by rotarod test after intraperitoneal administration at a concentration of 300 mg/kg after 30 minutes; Active; format: functional, organism-based; parameters: dose 300 mg/kg
[18] = test system: Rattus norvegicus; experiment: Anticonvulsant activity was measured in rats through seizures induced by maximal electroshock (MES) tests by oral administration of drug after 15 minutes; No activity; format: functional, organism-based; method in brief: as §1
[19] = test system: Mus musculus; experiment: Anticonvulsant activity in mice through seizures induced by subcutaneous pentylenetetrazole (scPTZ) tests after ip administration at a concentration of 300 mg/kg after 4 hours; Inactive; format: functional, organism-based; parameters: dose 300 mg/kg
[20] = test system: Mus musculus; experiment: Anticonvulsant activity in mice through seizures induced by subcutaneous pentylenetetrazole (scPTZ) tests after ip administration at a concentration of 300 mg/kg after 30 min; Inactive; format: functional, organism-based; parameters: dose 300 mg/kg
[21] = test system: Rattus norvegicus; experiment: Effective dose required to assure anticonvulsant protection in 50% of rats dosed orally by MES test.; format: functional; conditions: po
Method in brief: (§2)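 Rats dosed orally; ED50 is the dose giving anticonvulsant protection in 50% of animals in the MES or scPtz test. TD50 is the minimal neurotoxic dose in 50% of animals. Time to peak effect was also determined.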

[22] = test system: Rattus norvegicus; experiment: Effective dose required to assure anticonvulsant protection in 50% of rats dosed orally by scPTZ test.; format: functional; conditions: po; method in brief: as §2
[23] = test system: Mus musculus; experiment: Anticonvulsant activity in mice through seizures induced by maximal electroshock (MES) tests after ip administration at a concentration of 100 mg/kg after 30 min; Active; format: functional, organism-based; parameters: dose 100 mg/kg
[24] = test system: Mus musculus; experiment: Anticonvulsant activity in mice through seizures induced by maximal electroshock (MES) tests after ip administration at a concentration of 300 mg/kg after 4 hours; Active; format: functional, organism-based; parameters: dose 300 mg/kg
[25] = dose eliciting minimal neurological toxicity in 50% of animals.; format: organism-based; conditions: rat, in vivo
[26] = test system: Mus musculus; experiment: Anticonvulsant activity in mice through seizures induced by maximal electroshock (MES) tests after intraperitoneal administration at a concentration of 100 mg/kg after 30 min; active; format: functional, organism-based; parameters: dose 100 mg/kg
[27] = test system: Mus musculus; experiment: Anticonvulsant activity in mice through seizures induced by maximal electroshock (MES) tests after ip administration at a concentration of 300 mg/kg after 4 hours; active; format: functional, organism-based; parameters: dose 300 mg/kg
[28] = test system: Mus musculus; experiment: Neurotoxicity by rotarod test after intraperitoneal administration at a concentration of 300 mg/kg after 30 minutes.; active; format: functional, organism-based; parameters: dose 300 mg/kg
[29] = test system: Mus musculus; experiment: Neurotoxicity by rotarod test after intraperitoneal administration at a concentration of 300 mg/kg after 4 hours.; Inactive; format: functional, organism-based; parameters: dose 300 mg/kg
[30] = test system: Mus musculus; experiment: Anticonvulsant activity in mice through seizures induced by maximal electroshock (MES) tests after intraperitoneal administration at a concentration of 300 mg/kg after 4 hours; Inactive; format: functional, organism-based; parameters: dose 300 mg/kg
[31] = test system: Mus musculus; experiment: Neurotoxicity by rotarod test after intraperitoneal administration at a concentration of 300 mg/kg after 4 hours; Active; format: functional, organism-based; parameters: dose 300 mg/kg
[32] = test system: Mus musculus; experiment: Anticonvulsant activity in mice through seizures induced by subcutaneous pentylenetetrazole (scPTZ) tests after ip administration at a concentration of 300 mg/kg after 30 min; Active; format: functional, organism-based; parameters: dose 300 mg/kg
[33] = test system: Mus musculus; experiment: Anticonvulsant activity in mice through seizures induced by subcutaneous pentylenetetrazole (scPTZ) tests after ip administration at a concentration of 300 mg/kg after 4 hours; Active; format: functional, organism-based; parameters: dose 300 mg/kg

In the case of Cc1c(N2C(=O)c3ccccc3C2=O)cccc1[N+](=O)[O-], the Activity [1] is reported as “inactive”, the Activity [2] is reported as “inactive” and the Activity [3] is reported as “inactive”. For the same compound, the Activity [4] was “inactive”, the Activity [5] was “inactive” and the Activity [6] was “inactive”.
For Cc1cccnc1N1C(=O)c2ccccc2C1=O, the Activity [1] was “inactive”, the Activity in animals [7] was 50% and the Activity [2] was “inactive”. The Activity [8] was “Active”, the Activity in animals [9] was 50% and the Activity in animals [10] was 25%. The Activity [11] was “Active”, the Toxicity [12] was “No toxicity” and the Activity [4] was “inactive”. For the same compound, the Activity in animals [13] was 50% and the Activity [14] was “Active”.
In the case of Cc1cccc(C)c1N1C(=O)c2ccccc2C1=O, the Activity [1] is reported as “inactive”, the Activity [15] is reported as “inactive” and the Activity in animals [7] is reported as 25%. The Activity [2] was “inactive”, the Activity in animals [16] was 50% and the Activity in animals [10] was 50%. For the same compound, the Activity [11] was “Active”, the Activity [3] was “inactive” and the Toxicity [12] was “No toxicity”. The Activity in animals [13] was 50% and the Activity [6] was “inactive”.
In the case of Cc1cccc(N)c1N1C(=O)c2ccccc2C1=O, the Activity [17] is reported as “Active”, the Activity in animals [7] is reported as 25% and the Activity in animals [18] is reported as “No activity”. The Activity [19] was “inactive”, the Activity [2] was “inactive” and the Activity [20] was “inactive”. For the same compound, the ED50 [21] was 28.3 mg/kg, the Activity in animals [16] was 25% and the Activity in animals [9] was 75%. For the same compound, the Toxicity [12] was “No toxicity”, the ED50 [22] was over 250 mg/kg and the Activity [23] was “Active”. For the same compound, the Activity [24] was “Active” and the TD50 [25] was over 500 mg/kg.
In the case of O=C1NC(=O)C(c2ccccc2)(c2ccccc2)N1 [PHENYTOIN], the Activity in animals [7] is reported as 100%, the Activity [19] is reported as “inactive” and the Activity [2] is reported as “inactive”. For the same compound, the Activity [20] was “inactive”, the Activity in animals [16] was 25% and the Activity in animals [9] was 100%. The Activity in animals [10] was 100%, the Activity [26] was “Active” and the Activity [27] was “Active”. The ED50 [22] was over 800 mg/kg, the TD50 [25] was over 3000 mg/kg and the Activity in animals [13] was 100%. The Activity [14] was “Active”.
With COC(=O)c1ccccc1N1C(=O)c2ccccc2C1=O the Activity [1] was “inactive”, the Activity [28] was “Active” and the Activity [3] was “inactive”. The Activity [4] was “inactive” and the Activity [29] was “inactive”.
In the case of COc1ccc(N2C(=O)c3ccccc3C2=O)c(OC)c1, the Activity [2] is reported as “inactive”, the Activity [3] is reported as “inactive” and the Activity [4] is reported as “inactive”. The Activity [5] was “inactive”, the Activity [30] was “inactive” and the Activity [6] was “inactive”.
For Cc1cc(N)ccc1N1C(=O)c2ccccc2C1=O, the Activity [17] was “Active”, the Activity [20] was “inactive” and the Activity [4] was “inactive”. The Activity [23] was “Active”, the Activity [24] was “Active” and the Activity [31] was “Active”.
In the case of Cc1ccc([N+](=O)[O-])cc1N1C(=O)c2ccccc2C1=O, the Activity [17] is reported as “Active”, the Activity [32] is reported as “Active” and the Activity [33] is reported as “Active”. For the same compound, the Activity [23] was “Active”, the Activity [24] was “Active” and the Activity [31] was “Active”.
